The text below walks through data of ChEMBL document CHEMBL4400576, “Identification of Pyrazolo[1,5-a]pyridine-3-carboxamide Diaryl Derivatives as Drug Resistant Antituberculosis Agents” (ACS Med Chem Lett, 2019).

≈ marks a conversion by molar mass, not a printed value.

The subject of data set [1] is Vero. Description: Cytotoxicity against African green monkey Vero cells measured after 72 hrs by CellTiter 96 aqueous non-radioactive cell proliferation assay. The data set is classed as cell-based. The settings on record: Chlorocebus sabaeus. The method in brief: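 Vero cells were exposed to compound, and cytotoxicity was reported as IC50 in µg/mL.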
Data set [2] is described as follows: Selectivity index, ratio of IC50 for African green monkey Vero cells to MIC>=90 for Mycobacterium tuberculosis H37Rv. The format is toxicity. The settings on record: read-out: Selectivity Index. The method in brief: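 SI is Vero cell IC50 divided by MABA MIC against H37Rv, with MIC tested at 0.002 to 0.5 μg/mL.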
In data set [3] the test system is Mycobacterium tuberculosis. Nature of the data set: Antibacterial activity against Mycobacterium tuberculosis H37Rv after 7 days by microplate alamar blue assay. The format is functional. The note with it: 168 h. The method in brief: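 MIC against H37Rv by MABA. Primary screen run at 0.02 to 5 μg/mL. Compounds retested at 0.002 to 0.5 μg/mL.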
Background: Resazurin is reduced to fluorescent resorufin, in cell work by metabolically active cells.

A short description of data set [4]: AUC (0 to infinity) in Sprague-Dawley rat at 10 mg/kg, po by LC-MS/MS analysis. The format is ADME, organism-based. On the set-up: dose 10 mg/kg, route oral, time infinity. The settings on record: in vivo. The method in brief:
(§1)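 Rats received a single dose of compound, either intravenously at 2.5 mg/kg or orally at 10 mg/kg, in separate arms. Plasma parameters were AUC0-∞ (h*µg/L), Cmax (µg/L), Tmax, T1/2 and MRT (h). Oral bioavailability F (%) was derived from the oral and intravenous arms.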

Data set [5] is described as follows: Cmax in Sprague-Dawley rat at 10 mg/kg, po by LC-MS/MS analysis. The note with it: in vivo. On the set-up: dose 10 mg/kg, route oral. The data set is classed as ADME, organism-based. The method in brief: as §1
Data set [6] can be described thus: Tmax in Sprague-Dawley rat at 10 mg/kg, po by LC-MS/MS analysis. The format is ADME, organism-based. The note with it: in vivo. The method in brief: as §1
Data set [7] in a line: Half life in Sprague-Dawley rat at 10 mg/kg, po by LC-MS/MS analysis. The data set is classed as ADME, organism-based. The note with it: in vivo. The method in brief:
as §1

A short description of data set [8]: MRT (0 to infinity) in Sprague-Dawley rat at 10 mg/kg, po by LC-MS/MS analysis. The format is ADME, organism-based. The note with it: in vivo. The method in brief:
as §1

Data set [9] is described as follows: Oral bioavailability in Sprague-Dawley rat at 10 mg/kg by LC-MS/MS analysis. The format is ADME, organism-based. The settings on record: in vivo. The method in brief: as §1
Data set [10] is described as follows: AUC (0 to infinity) in Sprague-Dawley rat at 2.5 mg/kg, iv by LC-MS/MS analysis. The settings on record: in vivo. The data set is classed as ADME, organism-based. On the set-up: dose 2.5 mg/kg, route intravenous, time infinity. The method in brief: as §1
Data set [11] in a line: Cmax in Sprague-Dawley rat at 2.5 mg/kg, iv by LC-MS/MS analysis. The data set is classed as ADME, organism-based. On the set-up: dose 2.5 mg/kg, route intravenous. The note with it: in vivo. The method in brief: as §1
Data set [12] in a line: Tmax in Sprague-Dawley rat at 2.5 mg/kg, iv by LC-MS/MS analysis. The format is ADME, organism-based. The note with it: in vivo. The method in brief:
as §1

The nature of data set [13]: Half life in Sprague-Dawley rat at 2.5 mg/kg, iv by LC-MS/MS analysis. The data set is classed as ADME, organism-based. The settings on record: in vivo. The method in brief:
as §1

Data set [14] is described as follows: MRT (0 to infinity) in Sprague-Dawley rat at 2.5 mg/kg, iv by LC-MS/MS analysis. The note with it: in vivo. The data set is classed as ADME, organism-based. The method in brief: as §1

As a reminder, the IC50 is the concentration that inhibits the measured activity by half. With `COc1ccn2nc(C)c(C(=O)NCc3ccc(-c4ccc(OC(F)(F)F)cc4)c(OC)c3)c2c1`, the IC50 in data set [1] came to 11.8 µg/mL (≈ 24.3 µM). In data set [2], the selectivity ratio was 1680.

For orientation: MIC90 means the lowest concentration that inhibits either 90% of growth or 90% of the strains tested, depending on the study. `COc1ccn2nc(C)c(C(=O)NCc3nnc(-c4ccc(OC(F)(F)F)cc4)o3)c2c1` came in with an MIC90 in data set [3] greater than 5 µg/mL.

In the case of `CO[C@H]1/C=C/O[C@@]2(C)Oc3c(C)c(O)c4c(O)c(c(/C=N/N5CCN(C)CC5)c(O)c4c3C2=O)NC(=O)/C(C)=C\C=C\[C@H](C)[C@H](O)[C@@H](C)[C@@H](O)[C@@H](C)[C@H](OC(C)=O)[C@@H]1C` [RIFAMPIN], the IC50 in data set [1] was greater than 100 µg/mL. Also, in data set [2], the selectivity ratio is greater than 12500.

As to `COc1ccn2nc(C)c(C(=O)NCc3ccc(-c4ccc(OC(F)(F)F)cc4)cc3OC)c2c1`, the MIC90 in [3] came out at 0.28 µg/mL (≈ 0.577 µM).

Take `COc1nc2ccc(Br)cc2cc1[C@@H](c1ccccc1)[C@@](O)(CCN(C)C)c1cccc2ccccc12` [BEDAQUILINE]: in data set [3], the MIC90 was in the range of 0.02 to 0.03 µg/mL (≈ 0.036 to 0.054 µM). Besides, the IC50 in data set [1] is greater than 10 µg/mL. In data set [2], the selectivity ratio was greater than 500.

`COc1ccn2nc(C)c(C(=O)NCc3cn(-c4ccc(OC(F)(F)F)cc4)nn3)c2c1` had an MIC90 in data set [3] greater than 5 µg/mL.

Take `COc1ccn2nc(C)c(C(=O)NCc3ccc(-c4ccc(OC(F)(F)F)cc4)nc3)c2c1`: the IC50 in data set [1] was 28.4 µg/mL (≈ 62.2 µM). The selectivity ratio in [2] amounted to 535.

`COc1ccn2nc(C)c(C(=O)NCc3cnc(-c4ccc(OC(F)(F)F)cc4)s3)c2c1` yielded an MIC90 in data set [3] of 0.53 µg/mL (≈ 1.15 µM).

As to `COc1ccn2nc(C)c(C(=O)NCc3ccc(-c4ccc(OC(F)(F)F)cc4)cc3C(F)(F)F)c2c1`, the MIC90 in data set [3] is greater than 5 µg/mL.

In the case of `COc1ccn2nc(C)c(C(=O)NCc3ncc(-c4ccc(OC(F)(F)F)cc4)o3)c2c1`, the MIC90 in [3] stood at 1.96 µg/mL (≈ 4.39 µM).

On to `COc1ccn2nc(C)c(C(=O)NCc3ccc(-c4ccc(OC(F)(F)F)cc4)c(F)c3)c2c1`, for which the IC50 in data set [1] was greater than 50 µg/mL. Also, the selectivity ratio in data set [2] was greater than 25000.

Take `NNC(=O)c1ccncc1` [ISONIAZID]: in [3], the MIC90 is 0.239 to 0.48 µg/mL (≈ 1.74 to 3.5 µM).

Regarding `COc1ccn2nc(C)c(C(=O)NCc3ccc(-c4ccc(OC(F)(F)F)cc4)c(C(F)(F)F)c3)c2c1`, the IC50 in [1] came out at 11.6 µg/mL (≈ 22.2 µM). Further, the selectivity ratio in data set [2] came out at 402.

The AUC(0-inf) is total exposure, with the tail of the curve extrapolated. For orientation: Cmax means the highest concentration seen after dosing. A word on the Tmax: it is the time from dosing to the highest level. What is called half-life is the time in which the quantity being followed falls by half. Usually MRT inf stands for the average time that molecules of a dose stay in the body. Usually bioavailability stands for dose-corrected exposure relative to a reference, in per cent. As to `COc1ccn2nc(C)c(C(=O)NCc3ccc(-c4ccc(OC(F)(F)F)cc4)cn3)c2c1`, the IC50 in [1] is greater than 50 µg/mL. Besides, the selectivity ratio in data set [2] is greater than 25000. The AUC(0-inf) in data set [4] was determined as 15600 ng·h/mL; in data set [10], 9000 ng·h/mL. Moreover, the Cmax in [5] worked out at 1430 ng/mL; in data set [11] it was 4150 ng/mL. Also, the Tmax in data set [6] was found to be 4.67 h; in [12], 4.8 min. In addition, the half-life was 5.1 h in data set [7] and 3.49 h in data set [13]. Besides, the MRT inf in [8] worked out at 8.21 h; in [14], 4.02 h. The compound also gave a bioavailability in data set [9] of 41%.

On to `COc1ccn2nc(C)c(C(=O)NCc3ccc(-c4ccc(OC(F)(F)F)cc4)s3)c2c1`, for which the IC50 in data set [1] was greater than 50 µg/mL. Moreover, in data set [2], the selectivity ratio was greater than 25000.

For `COc1ccn2nc(C)c(C(=O)NCc3ncc(-c4ccc(OC(F)(F)F)cc4)[nH]3)c2c1`, in data set [3], the MIC90 is greater than 5 µg/mL.

Compound `CC(=O)NC[C@H]1CN(c2ccc(N3CCOCC3)c(F)c2)C(=O)O1` [LINEZOLID] yielded an MIC90 in data set [3] of 1.25 to 3.27 µg/mL (≈ 3.72 to 9.69 µM).

In [3], `COc1ccn2nc(C)c(C(=O)NCc3ccc(-c4ccc(OC(F)(F)F)cc4)cc3C)c2c1` displayed an MIC90 of 0.57 µg/mL (≈ 1.21 µM).

Consider `COc1ccn2nc(C)c(C(=O)NCc3ccc(-c4ccc(OC(F)(F)F)cc4)c(C)c3)c2c1`, for which the IC50 in [1] is 3.15 µg/mL (≈ 6.71 µM). Also, the selectivity ratio in data set [2] amounted to 242.

Consider `COc1ccn2nc(C)c(C(=O)NCc3ccc(-c4ccc(OC(F)(F)F)cc4)cc3F)c2c1`, for which the IC50 in [1] is greater than 50 µg/mL. Moreover, the selectivity ratio in [2] is greater than 7140.
